Hits are enriched below; roughly 4.8% of the tested compounds scored in any of these assays.
Efflux pump inh = inhibitors of Candida efflux pumps in yeast, primary screen, S. cerevisiae, Nile Red, multiplex | AID 485275, 2010 | inhibition, % at 10 µM | S. cerevisiae Candida pump triplex | 330,000 compounds, 0.44% hits;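 active means plate passing quality check with inhibition over a set limit, or well fluorescence over plate mean plus 4 SD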;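 further: Nile Red retained in pooled yeast measured as flow cytometry median fluorescence; higher means more Nile Red kept so more efflux inhibition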
T cruzi repl = inhibitors of intracellular T. cruzi growth, primary screen, luminescence, NIH3T3 host cells; T. cruzi beta-gal in NIH3T3, 90 h; 300,000 compounds, 1.4% hits; inhibition, % (test concentration not listed); AID 1885, 2009;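 active means mean inhibition across valid replicates above about 55%, limit read from the data; inconclusive means mean below that limit but half or more replicates reach it; inactive means mean below it, under half of replicates reach it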;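 further: signal also drops with host cell toxicity which is not excluded here; higher percent means less beta-gal luminescence so fewer parasites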
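Assay system: NIH/3T3 fibroblasts plus reporter T. cruzi. Amount: NIH/3T3 cells, 5,000 per well. Buffer or medium: DMEM, 2% fetal bovine serum. Doses: compound pinned at 50 nL/well, DMSO. Schedule: ≥90 h infection period, 3 h prior cell attachment. Signal: luminescent β-galactosidase signal after 60 min lysis. Read-out: parasite load inhibition, %.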
Mot1-301 SUMO = yeast Mot1-301 growth rescue at high temperature, primary screen, SUMOylation pathway inhibitor project, S. cerevisiae, ATP luminescence, 38.5C; S. cerevisiae Mot1-301 growth rescue; percent above DMSO median, 100 means doubled; growth rescue, % at 18.8 µM; 320,000 compounds, 1% hits;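 active means every valid replicate shows activation above 250% relative to neutral control wells; inactive means the rest, any valid replicate at or below 250%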
Beta apoptosis = inhibitors of cytokine-induced beta cell apoptosis, primary screen, luminescence. INS-1E cytokine-induced death, ATP luminescence, 48 h; percent of positive-control rescue, neutral wells zero. protection from apoptosis, % (no concentration beside the values). 300,000 compounds, 0.8% hits. AID 435005, 2010;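 active means Every replicate reaches about 75%, or at least half do and their mean reaches it too, limit read from the data; inconclusive means At least half of replicates reach the limit but their mean does not; inactive means Under half of replicates reach the limit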;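 further: higher means more ATP so stronger rescue from cytokine killing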
WT yeast gro inh = growth inhibition of WT strain, primary screen, mitochondrial fusion inhibitor project, WT and mutant strains, chemical genetic. mitochondrial fusion phenotypic screen. inhibition, % at 10 µM. 190,000 compounds, 2.1% hits. AID 1362, 2008; in the data active means inhibition above about 58%; tested in S. cerevisiae
CSC inhib = cancer stem cell viability inhibitors, primary screen, luminescence. 300,000 compounds, 1.1% hits. cancer stem cell-like cells viability. AID 2717, 2010. inhibition, % at 7.5 µM; in the data active means inhibition above about 75%; inconclusive means no clear call, values can overlap the other calls; tested in HMLE shEcad cells
Each line names hits and unclear results; the compound was inactive in the other large screens.

COc1ccc([N+](=O)[O-])cc1N(CC(=O)NCCSc1ccc(C)cc1)S(C)(=O)=O	none
COC(=O)CNc1nc(C2CC2)nc2c1nnn2Cc1ccccc1Cl	none
O=C(Nc1cc(S(=O)(=O)N2CCCCC2)ccc1Cl)c1ccccc1NS(=O)(=O)c1ccc(F)cc1	Beta apoptosis 130, WT yeast gro inh 72, CSC inhib 83
CN1CCN(CC(O)COCCOc2ccc(Br)cc2)CC1 (configuration not stated)	T cruzi repl 58.9
O=C(Nc1ccc(Br)cc1)c1cnc[nH]1	none (no result: WT yeast gro inh)
CCC(=O)NC(c1cccs1)c1cc([N+](=O)[O-])c2cccnc2c1O (configuration not stated)	CSC inhib 109
Cc1cccc(NC(=S)NCC(c2ccccc2)N(C)C)c1 (configuration not stated)	none
O=C(NCCCl)Nc1ccccc1OCCOc1ccccc1NC(=O)NCCCl	none (no result: WT yeast gro inh)
Clc1cccc(OCCN2CCNCC2)c1	T cruzi repl 57.8
CN(Cc1ccccc1NS(=O)(=O)c1ccc2ccccc2c1)C1CCCCC1	none
COc1cc(C(=O)O/N=C2/C=C(C)C(=O)C=C2C)cc(OC)c1OC	none
O=C(N/N=C/C=C\c1ccco1)c1ccccn1	none (no result: WT yeast gro inh)
Cc1csc(NC(=O)CSc2[nH]c(=O)ncc2C)n1	none (no result: WT yeast gro inh)
COc1ccccc1NC(=O)CSc1nnc(C2CCCCC2)n1-c1ccccc1	CSC inhib 82.0 (no result: WT yeast gro inh)
O=C(CCc1nnc2ccc(NCc3ccccc3Cl)nn12)NC1CCCCC1	none (no result: WT yeast gro inh)
Cc1cccc2c1NC(C)CC2C (configuration not stated)	T cruzi repl 58.6
Cc1ccc2oc(=O)c3cnn(CC(=O)NC4CCN(Cc5ccccc5)CC4)c3c2c1	T cruzi repl 57.1
CCC1NC(=O)c2ccccc2N1c1cccc(Cl)c1 (configuration not stated)	none (no result: WT yeast gro inh)
C=CCc1ccc(OC)c(OC)c1	Mot1-301 SUMO 864 (no result: WT yeast gro inh)
Cc1cc(C)c(OC2(c3ccccc3)OC(=O)c3ccccc32)c(C)c1 (configuration not stated)	WT yeast gro inh 78.6
O=C(C[n+]1ccccc1)Nc1ccccc1[N+](=O)[O-]	none (no result: WT yeast gro inh)
Cc1cccc(CSCCNC(=O)COc2ccc(Cl)cc2)c1	none
CN(C)CCCN(C(=O)c1nc2ccccc2s1)c1nc2ccc(F)cc2s1	T cruzi repl 67 (no result: WT yeast gro inh)
O=C(/C=C/c1ccc(Cl)cc1Cl)N(Cc1ccccc1)C1CCS(=O)(=O)C1 (configuration not stated)	none
Cc1cccc(NC(=S)N(Cc2ccco2)C(C)c2cccs2)c1 (configuration not stated)	WT yeast gro inh 72
Cc1ccc(C(C)C)c(OC(=O)/C=C/c2ccccc2)c1	WT yeast gro inh 79.0 (no result: CSC inhib)
C[N+]1(CC(=O)Nc2ccc(F)cc2)CCN(C(=O)c2ccco2)CC1	WT yeast gro inh 67
Cc1ccc(Cl)cc1NC(=O)C1CCCN1S(=O)(=O)c1ccc(-c2ccc(=O)[nH]n2)s1 (configuration not stated)	none (no result: WT yeast gro inh)
Cc1cc2ccccc2n1CCNC(=O)C(C)Oc1ccccc1 (configuration not stated)	T cruzi repl 63
CCCCCCc1cc2cc(-c3nnc(-c4ccccc4O)o3)c(=O)oc2cc1O	Beta apoptosis 106, CSC inhib 109
Cn1c(CCN2CCN(c3ccccc3)CC2)nc2cc(NC(=O)c3ccco3)ccc21	WT yeast gro inh 76
N#CCCN1CCN(S(=O)(=O)c2ccc(C3CCCCC3)cc2)CC1	none (no result: T cruzi repl, WT yeast gro inh, CSC inhib)
O=C(Nc1cc(C(F)(F)F)ccc1-n1cncn1)c1ccc(-c2ccccc2)cc1	T cruzi repl 73.5
COc1ccc(C(=O)N[C@H](C(=O)OCC(=O)NC(=O)c2cccn2C)C(C)C)cc1	none
Cc1ccccc1-c1noc(-c2ccc(Cl)cc2)n1	none
Cc1cc(C(=O)C(C)OC(=O)c2ccc(NC(=O)CC#N)cc2)c(C)n1-c1ccc(OC(F)F)cc1 (configuration not stated)	Beta apoptosis 88 (no result: T cruzi repl, WT yeast gro inh)
CC(NC(=O)Cc1ccccc1)c1nc2ccccc2[nH]1 (configuration not stated)	none
CNc1nc(-c2ccc(OC)cc2)c(-c2ccc(OC)cc2)s1	WT yeast gro inh 68
COc1cccc(-c2nc(-c3ccccc3)nc(N3CCN(C)CC3)c2C#N)c1	WT yeast gro inh 80.9
CC1CC(C)CN(c2ccc(C(=O)NCc3ccc4c(c3)OCO4)cc2[N+](=O)[O-])C1 (configuration not stated)	T cruzi repl 64.8
O=C(C1=C[C@H](C2CCCCC2)C[C@H](OCc2ccc(CO)cc2)O1)N1CCN(Cc2ccc3c(c2)OCO3)CC1	T cruzi repl 57, WT yeast gro inh 70 (no result: Beta apoptosis)
Cc1cc(Cl)ccc1NC(=S)NCCc1ccc(S(N)(=O)=O)cc1	none (no result: WT yeast gro inh)
Cc1ccc(C)c(N2CCN(CCCNC(=O)Cn3cccc3C(=O)c3ccccc3C)CC2)c1	WT yeast gro inh 80
Oc1ccccc1-c1nc2c3ccccc3c3ccccc3c2[nH]1	none (no result: WT yeast gro inh)
CN(C)CCC1Sc2ccccc2Oc2ccccc21 (configuration not stated)	none
O=C(COC(=O)/C=C/c1ccccc1Cl)NC1CCCC1	none (no result: T cruzi repl, WT yeast gro inh, CSC inhib)
COc1ccc(-n2nc([N+](=O)[O-])c(=NCCc3ccc(C)cc3)n2O)cc1	none (no result: CSC inhib)
COc1ccc(C2C(O)C(c3c[nH]c4ccccc34)=NN2C(=O)CCl)cc1 (configuration not stated)	Beta apoptosis 129, CSC inhib 109 (no result: WT yeast gro inh)
CCCn1c2c(c(O)c(C(=O)Nc3ccc(OC)cc3)c1=O)CCCC2	T cruzi repl 61.2
CCOC(=O)Cn1nc(C)c(NC(=O)COc2ccc(C)c(C)c2)c1C	none (no result: WT yeast gro inh)
Cc1cc(NC(=O)CCC(=O)N(c2ccc(F)cc2)C(C(=O)NC2CCCC2)c2cccnc2)no1 (configuration not stated)	none (no result: WT yeast gro inh, CSC inhib)
COc1ccc(CN(C(=O)c2ccco2)c2ccc(C)c(C)c2)cc1	Mot1-301 SUMO 403
Cc1c(C(=O)Nc2cccc([N+](=O)[O-])c2)csc1-c1ccccc1	T cruzi repl 59.6
O=C(c1cccc(NS(=O)(=O)c2ccccc2)c1)N1CCCCC1	none (no result: WT yeast gro inh)
Cc1cccc(NC(=O)c2cc3n(n2)C(C(F)(F)F)CC(c2ccc4c(c2)OCO4)N3)c1 (configuration not stated)	WT yeast gro inh 67 (no result: Beta apoptosis)
CCOC(=O)N1CCN(S(=O)(=O)c2ccc(C(=O)Nc3nc4c(s3)CC(C)CC4)cc2)CC1 (configuration not stated)	none
CCN(Cc1ccccc1)S(=O)(=O)c1ccc(S(=O)(=O)N(Cc2ccccn2)Cc2ccco2)cc1	none
CCOc1cc(CNc2ccc(Br)cc2)cc(Br)c1OCC(=O)NC(C)(C)C	T cruzi repl 66, CSC inhib inconclusive
COc1cc(NC(=O)Nc2cccc(Cl)c2)c(OC)cc1NC(=O)CN1CCCCC1	CSC inhib 114.7

Compound activity: PubChem, several laboratories
